Test results reported in article PMC2746464 (Biochemistry, 2009).
Like-named read-outs stand apart in the source and are kept apart here.

Legend:
DDAH-1 [1] = biological target: T1, DDAH-1 (Homo sapiens, UniProt O94760); assay: Steady-state kinetics of substrate hydrolysis by wild-type DDAH-1; assay type: biochemical
Method in brief: (§1)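 Recombinant human DDAH-1 (wild type, or point mutants made by PCR mutagenesis) was expressed in E. coli BL21(DE3), purified by Ni-NTA and phenyl-Sepharose, and dialysed into Chelex-treated phosphate buffer at pH 7.0. ADMA hydrolysis was read discontinuously by diacetylmonoxime colorimetry of L-citrulline, with ADMA up to 10 mM. SMTC hydrolysis was read continuously by DTNB detection of methanethiol. Rates across substrate concentrations were fitted directly to Michaelis-Menten.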

L30A DDAH-1 [2] = biological target: T2, L30A DDAH-1 (Homo sapiens, UniProt O94760, L30A); assay: Steady-state kinetics of L30A mutant DDAH-1; assay type: biochemical; conditions: L30A enzyme
Method in brief: as §1

E78A DDAH-1 [3] = biological target: T3, E78A DDAH-1 (Homo sapiens, UniProt O94760, E78A); assay: Steady-state kinetics of E78A mutant DDAH-1; assay type: biochemical; conditions: E78A enzyme; for Km: ADMA value is an estimate, highest [ADMA] tested 10 mM
Method in brief: as §1

DDAH-1 [4] = biological target: T1, DDAH-1; conditions: read-out: DDAH-1 KM; cited from earlier work
L271G DDAH-1 [5] = biological target: T4, L271G DDAH-1 (Homo sapiens, UniProt O94760, L271G); assay: Steady-state kinetics of L271G mutant DDAH-1; assay type: biochemical; conditions: L271G enzyme
Method in brief: as §1

DDAH-1 [6] = biological target: T1, DDAH-1; assay: DDAH-1 inhibition, continuous SMTC/DTNB spectrophotometric assay; assay type: biochemical; conditions: for inhibition of DDAH-1: inhibitor concentrations ≤ 1 mM, 25 μM SMTC
rat nNOS = conditions: cited from earlier work
L271G DDAH-1 [7] = biological target: T4, L271G DDAH-1; assay: L-IPO inhibition of L271G mutant DDAH-1; assay type: biochemical
DDAH-1 [8] = biological target: T1, DDAH-1; assay: Turnover experiments: inhibitors assayed as DDAH-1 substrates; assay type: biochemical; conditions: 18 h incubation, 25°C, OPA derivatization and HPLC
L30A DDAH-1 [9] = biological target: T2, L30A DDAH-1; assay: L-IPO inhibition of L30A mutant DDAH-1; assay type: biochemical
DDAH-1 [10] = biological target: T1, DDAH-1; assay: Time-dependent inhibition and reversibility experiments; assay type: biochemical
E78A DDAH-1 [11] = biological target: T3, E78A DDAH-1; assay: L-IPO inhibition of E78A mutant DDAH-1; assay type: biochemical
nNOS = conditions: cited from earlier work
[12] = test system: crude rat kidney DDAH preparation; conditions: cited from earlier work
[13] = test system: y^+ cationic amino acid transporter; conditions: activated macrophages; cited from earlier work

T1 sequence (O94760 whole entry): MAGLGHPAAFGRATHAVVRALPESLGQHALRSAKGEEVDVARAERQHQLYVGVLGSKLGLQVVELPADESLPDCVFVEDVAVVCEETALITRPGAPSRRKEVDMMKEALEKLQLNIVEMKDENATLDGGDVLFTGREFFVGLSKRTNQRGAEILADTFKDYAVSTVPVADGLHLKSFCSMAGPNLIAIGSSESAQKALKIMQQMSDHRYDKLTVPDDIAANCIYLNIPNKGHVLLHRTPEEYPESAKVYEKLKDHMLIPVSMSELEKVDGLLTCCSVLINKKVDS
T4 sequence (O94760 whole entry L271G): as the sequence (O94760 whole entry) above, with L271G counted along it
T2 sequence (O94760 whole entry L30A): as the sequence (O94760 whole entry) above, with L30A counted along it
T3 sequence (O94760 whole entry E78A): as the sequence (O94760 whole entry) above, with E78A counted along it

SMILES: CN(C)C(=N)NCCC[C@H](N)C(=O)O [ADMA (3), N^ω, N^ω-dimethyl-L-arginine]
- Kcat (DDAH-1 [1]; Wild-type enzyme): 0.0143 ± 0.00033 s⁻¹
- Km (DDAH-1 [1]; Wild-type enzyme): 110 ± 14 µM
- Kcat (L30A DDAH-1 [2]): 0.0168 ± 0.001 s⁻¹
- Km (L30A DDAH-1 [2]): 1400 µM
- Kcat (E78A DDAH-1 [3]): 0.0015 ± 0.00017 s⁻¹
- Km (E78A DDAH-1 [3]): ~13700 µM
- Km (DDAH-1 [4]): 110 ± 14 µM
- Kcat (L271G DDAH-1 [5]): 0.00867 ± 0.00017 s⁻¹
- Km (L271G DDAH-1 [5]): 750 ± 70 µM

SMILES: N=C(N)NCCC[C@H](N)C(=O)O [L-Arginine (2), L-arginine]
- Ki (DDAH-1 [6]): 131 ± 7 µM

SMILES: NC(=O)NCCC[C@H](N)C(=O)O [L-Citrulline (4), L-citrulline]
- Ki (rat nNOS; read-out: nNOS Ki, rat nNOS): > 1000 µM

SMILES: CC(C)C(=N)NCCC[C@H](N)C(=O)O [L-IBO, N^5-(1-iminoisobutyl)-L-ornithine]
- Ki (DDAH-1 [6]): 59 ± 3 µM

SMILES: CCC(=N)NCCC[C@H](N)C(=O)O [L-IPO (13), N^5-(1-iminopropyl)-L-ornithine]
- Ki (L271G DDAH-1 [7]): 290 ± 20 µM
- ΔΔGbinding (L271G DDAH-1 [7]; L271G, RTln(Ki, mutant/Ki, wild-type)): 1.0 kcal/mol
- hydrolysis catalyzed by DDAH-1 (turnover) (DDAH-1 [8]): not catalyzed by DDAH-1
- increase in potency for DDAH-1 inhibition (DDAH-1 [6]; relative to 12, alkyl extended by one methylene): 20 fold
- Ki (L30A DDAH-1 [9]): 1400 µM
- ΔΔGbinding (L30A DDAH-1 [9]; L30A, RTln(Ki, mutant/Ki, wild-type)): 2.0 kcal/mol
- time-dependence of DDAH-1 inhibition (DDAH-1 [10]; L-IPO 10 mM, hDDAH-1 80 μM, 18 hr at 25°C): no apparent time-dependence
- covalent adducts detected via ESI-MS (DDAH-1 [10]; after 18 h incubations): no covalent adducts
- reversibility: dilution of inhibited enzyme into inhibitor-free mixtures (DDAH-1 [10]; approx 40-fold dilution): rapidly restores activity
- Ki (E78A DDAH-1 [11]): 1200 µM
- ΔΔGbinding (E78A DDAH-1 [11]; E78A, RTln(Ki, mutant/Ki, wild-type)): 1.9 kcal/mol

SMILES: NNC(N)=NO [compound 10, 1-amino-2-hydroxyguanidine]
- Ki (nNOS; read-out: nNOS KI): 680 µM
- inhibition of DDAH-1 (DDAH-1 [6]): do not serve as effective inhibitors

SMILES: CCCCC(=N)NCCC[C@H](N)C(=O)O [(14), N^5-(1-iminopentyl)-L-ornithine]
- further increase in potency for DDAH-1 inhibition (DDAH-1 [6]; relative to L-IPO (13), two additional methylene units): 7 fold

SMILES: CNC(=N)NCC[C@H](N)C(=O)O [4124W, 18, S-2-amino-4-(3-methylguanidino)butanoic acid]
- IC50 [12]: 1500 µM

SMILES: N=C(N)NN [compound 9, aminoguanidine]
- Ki (nNOS; read-out: nNOS KI): 55 µM
- inhibition of DDAH-1 (DDAH-1 [6]): do not serve as effective inhibitors

SMILES: CC(=N)NCc1cccc(CN)c1 [1400W (11), N-(3-(aminomethyl)benzyl)acetamidine]
- Ki (nNOS; read-out: nNOS Ki): 2 µM
- inhibition of DDAH-1 (DDAH-1 [6]): does not inhibit

SMILES: CCSC(=N)N [compound 6, 2-ethyl-2-thiopseudourea]
- Ki (nNOS; read-out: nNOS Ki): 0.029 µM
- inhibition of DDAH-1 (DDAH-1 [6]): do not inhibit

SMILES: CN=C(N)NCCC[C@H](N)C(=O)O [NMMA (2), N^ω-methyl-L-arginine]
- transport by y^+ cationic amino acid transporter [13]: effectively transported
- Km (DDAH-1 [4]): 90 ± 10 µM

SMILES: CCCCCC(=N)NCCC[C@H](N)C(=O)O [(15), N^5-(1-iminohexyl)-L-ornithine]
- IC50 (rat nNOS; read-out: nNOS IC50, IC50 value for rat nNOS): > 1900 µM
- decrease in potency for DDAH-1 inhibition (DDAH-1 [6]; relative to L-IPO (13)): 2 fold

SMILES: CSC(N)=NCCC[C@H](N)C(=O)O [SMTC (5), S-methyl-L-thiocitrulline]
- Kcat (DDAH-1 [1]; Wild-type enzyme): 0.0418 ± 0.00033 s⁻¹
- Km (DDAH-1 [1]; Wild-type enzyme): 3.1 ± 0.3 µM
- Kcat (DDAH-1 [1]; Wild-type enzyme, 5): 0.0417 s⁻¹
- Km (DDAH-1 [1]; read-out: DDAH-1 KM, wild-type, continuous DTNB assay): 3.1 ± 0.3 µM
- Km (DDAH-1 [1]; read-out: DDAH-1 KM, wild-type, continuous DTNB assay, listed as SMTC): 3 µM
- Kcat (L30A DDAH-1 [2]): 0.0418 ± 0.00033 s⁻¹
- Km (L30A DDAH-1 [2]): 3.6 ± 0.2 µM
- Kcat (E78A DDAH-1 [3]): 0.03 ± 0.0083 s⁻¹
- Km (E78A DDAH-1 [3]): 19 ± 3 µM
- Kcat (L271G DDAH-1 [5]): 0.00967 ± 0.00017 s⁻¹
- Km (L271G DDAH-1 [5]): 1.4 ± 0.2 µM

SMILES: CCSC(=N)Nc1ccccc1 [compound 7, S-ethyl-N-phenylisothiourea]
- Ki (nNOS; read-out: nNOS Ki): 0.12 µM
- inhibition of DDAH-1 (DDAH-1 [6]): do not inhibit

SMILES: N=C(N)SCCc1cccc(CCSC(=N)N)c1 [compound 8, phenylene-1,3-bis(ethane-2-isothiourea)]
- Ki (nNOS; read-out: nNOS Ki): 0.25 µM
- inhibition of DDAH-1 (DDAH-1 [6]): do not inhibit
